Measurements: article PMC7678623 (Angewandte Chemie (International ed. in English), 2019)

How the values were obtained:
Type in all cases: cell-based
CDK4/6 = test: Immunoblot for CDK4/6 degradation in Jurkat cells; conditions: WT Jurkat cells, 4h, Figure 3
How it was run: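 Jurkat cells, which express both CDK4 and CDK6, were treated for 4h with test compound at 1 µM. The test compounds were degraders built on each of three CDK4/6 inhibitor scaffolds. CDK4 and CDK6 protein levels were then assessed by immunoblot.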

IKZF1/3 = test: Immunoblot for IKZF1/3 degradation in Jurkat cells; conditions: 4h, Figure 3
Molt4 cells = test: Multiplexed MS-based quantitative proteomics; conditions: 250 nM, 5h
[1] = system: CDK4/6, IKZF1/3, phosphorylated Rb; test: Immunoblots in Granta-519 cells; conditions: 1 µM, 1d
[2] = system: wildtype and Crbn−/− Jurkat cells; test: Cell cycle profile by propidium iodide staining of DNA content; conditions: 100 nM, 24h
How it was run: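 Wildtype and Crbn−/− Jurkat cells were exposed to 100 nM test compound for 24h, alongside a parent CDK4/6 inhibitor and an imide CRBN ligand as comparators. Cells were stained with propidium iodide for DNA content, and cell cycle distribution was read from fluorescence histograms and then quantitated.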

| Compound | CDK4 and CDK6 degradation selectivity (immunoblot) (CDK4/6) | IKZF1/3 degradation (immunoblot) (IKZF1/3) | CDK4 abundance change (Molt4 cells) | proteome-wide degradation selectivity (Molt4 cells) | CDK4/6 and IKZF1/3 protein loss (immunoblot) [1] | cell cycle effect (G1 arrest) ([2]; Crbn−/− Jurkat cells) | cell cycle effect (G1 arrest) ([2]; wildtype Jurkat cells) | levels of phosphorylated Rb (immunoblot) [1] |
| --- | --- | --- | --- | --- | --- | --- | --- | --- |
| CN(C)C(=O)c1cc2cnc(Nc3ccc(N4CCN(CCCCNC(=O)COc5cccc6c5C(=O)N(C5CCC(=O)NC5=O)C6=O)CC4)cn3)nc2n1C1CCCC1 (centres unmarked) [BSJ-04–132] | selective CDK4 degrader | none of which induced IKZF1/3 degradation | ~ 1.9 fold change | its level was reduced to a greater extent than those of CDK6, IKZF1 and IKZF3 | – | – | – | – |
| CN(C)C(=O)c1cc2cnc(Nc3ccc(N4CCN(CCCCNC(=O)CNc5cccc6c5C(=O)N(C5CCC(=O)NC5=O)C6=O)CC4)cn3)nc2n1C1CCCC1 (centres unmarked) [BSJ-01–187] | selectively degraded CDK4 | induced degradation of IKZF1/3 | – | – | – | – | – | – |
| CC(=O)c1c(C)c2cnc(Nc3ccc(N4CCN(CCCCNC(=O)COc5cccc6c5C(=O)N(C5CCC(=O)NC5=O)C6=O)CC4)cn3)nc2n(C2CCCC2)c1=O (centres unmarked) [BSJ-03–204] | dual CDK4/6 degrader | none of which induced IKZF1/3 degradation | – | selective for CDK4/6 degradation | only resulted in degradation of CDK4/6 | – | – | – |
| CC(=O)c1c(C)c2cnc(Nc3ccc(N4CCN(CC(=O)NCCOCCOCCOCCNc5cccc6c5C(=O)N(C5CCC(=O)NC5=O)C6=O)CC4)cn3)nc2n(C2CCCC2)c1=O (centres unmarked) [YKL-06–102] | induced selective degradation of CDK6 | induced degradation of IKZF1/3 | – | – | – | – | – | – |
| CC(=O)c1c(C)c2cnc(Nc3ccc(N4CCN(CCOCCOCCOCCNC(=O)COc5cccc6c5C(=O)N(C5CCC(=O)NC5=O)C6=O)CC4)cn3)nc2n(C2CCCC2)c1=O (centres unmarked) [BSJ-03–123] | selective CDK6 degrader | none of which induced IKZF1/3 degradation | – | loss of CDK6, but not CDK4 or IKZF1/3 | – | – | – | – |
| CC(=O)c1c(C)c2cnc(Nc3ccc(N4CCNCC4)cn3)nc2n(C2CCCC2)c1=O [palbociclib] | – | – | – | – | – | induced profound G1 arrest in both cell lines | induced profound G1 arrest in both cell lines | reduced levels of phosphorylated Rb |
| Nc1cccc2c1CN(C1CCC(=O)NC1=O)C2=O (centres unmarked) [lenalidomide] | – | – | – | – | – | had no effect | had no effect | – |
